Experimental data from different studies.
Lines come from different studies, so protocols differ. ≈ marks a conversion by molar mass, not a printed value.
Effect on: microbial growth

| Compound | organism | technique | strain | time | MIC |
| --- | --- | --- | --- | --- | --- |
| O=C(O)c1cccc(-n2c(/C=C/c3ccc(F)cc3)nc3ccncc3c2=O)c1 | Enterococcus faecium | broth dilution | NCTC7171 |  | > 128 µg/mL |
| COCCNc1ccc(-c2nc(-c3ccc(Oc4ccccc4)cc3)no2)cc1 | Enterococcus faecium | broth dilution |  | 24 h | > 32 µg/mL |
| C/C(=C\c1ccc(O)cc1)C(=O)Nc1ccc(C(=O)N[C@@H](CC(N)=O)C(=O)Nc2ccc(C(=O)Nc3ccc(C(=O)Nc4ccc(C(=O)O)cc4)c(O)c3OC(C)C)cc2)cc1 | Citrobacter freundii |  | DSM30039 |  | 0.125 µg/mL (≈ 0.148 µM) |
| O=C(O)Cc1ccc(Oc2ccc(-c3noc(-c4ccc(O)cc4)n3)cc2)cc1 | Enterococcus faecium | broth dilution |  | 24 h | > 32 µg/mL |
| CC(C)Oc1c(NC(=O)c2ccc(NC(=O)[C@H](CC(N)=O)NC(=O)c3ccc(NC(=O)c4ccc(C#N)cn4)cc3)cc2)ccc(C(=O)Nc2ccc(C(=O)O)cc2)c1O | Citrobacter freundii |  | DSM30039 |  | ≤ 0.03 µg/mL |
| O=C(O)COc1cccc(Oc2ccc(-c3noc(-c4ccc(O)cc4)n3)cc2)c1 | Enterococcus faecium | broth dilution |  | 24 h | > 32 µg/mL |
| N#Cc1ccc(/C=C/c2nc3ccncc3c(=O)n2-c2cccc(O)c2)cc1 | Enterococcus faecium | broth dilution | NCTC7171 |  | 128 µg/mL (≈ 349 µM) |
| CO[C@@H](C(N)=O)[C@H](NC(=O)c1ccc(NC(=O)c2ccc(C#N)cc2)cc1)C(=O)Nc1ccc(C(=O)Nc2ccc(C(=O)Nc3ccc(C(=O)O)cc3)c(O)c2OC(C)C)cc1 | Citrobacter freundii |  | DSM30039 |  | ≤ 0.03 µg/mL |
| O=C(O)c1cn(C2CC2)c2cc(N3CCNCC3)c(F)cc2c1=O | Mycobacterium intracellulare | resazurin | ATCC23068 |  | 1 µg/mL (≈ 3.02 µM) |
| O=C(O)CCc1cccc(Oc2ccc(-c3noc(-c4ccc(O)cc4)n3)cc2)c1 | Enterococcus faecium | broth dilution |  | 24 h | > 32 µg/mL |
| CC(C)Nc1cccc(-n2c(/C=C/c3ccc(C#N)cc3)nc3ccccc3c2=O)c1 | Enterococcus faecium | broth dilution | NCTC7171 |  | > 128 µg/mL |
| O=C(O)c1cn(C2CC2)c2cc(N3CCNCC3)c(F)cc2c1=O | Citrobacter freundii |  | DSM30039 |  | ≤ 0.03 µg/mL |
| COC(=O)CCNC(=O)c1cccc(-n2c(/C=C/c3ccc(C#N)cc3)nc3ccccc3c2=O)c1 | Enterococcus faecium | broth dilution | NCTC7171 |  | > 128 µg/mL |
| C[N+](C)(C)CCCc1ccc(Oc2ccc(-c3noc(-c4ccc(O)cc4)n3)cc2)cc1.[I-] | Enterococcus faecium | broth dilution |  | 24 h | 16 µg/mL |
| C/C(=C\c1ccc(C#N)cc1)C(=O)Nc1ccc(C(=O)N[C@@H](CC(N)=O)C(=O)Nc2ccc(C(=O)Nc3ccc(C(=O)Nc4ccc(C(=O)O)cc4)c(O)c3OC(C)C)cc2)cc1 | Citrobacter freundii |  | DSM30039 |  | 0.06 µg/mL (≈ 0.0704 µM) |
